Here are results for four molecules from ChEMBL document CHEMBL1152248, “The 'Ethereal' nature of TLR4 agonism and antagonism in the AGP class of lipid A mimetics” (Bioorg Med Chem Lett, 2008).

The source made the active and inactive calls. The calls are words filed in the database; no cut-off is given here.

In one data set the test system is Mus musculus. Description: Inhibition of LPS-induced serum TNFalpha production in iv dosed BALB/c mouse after 1.5 hrs by ELISA. Type of data set: functional, organism-based. The procedure, abridged:
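BALB/c mice (n = 3) were given 5 ng LPS iv, either alone or together with 0.2% TEOA vehicle or test compound. Serum was collected 1.5 h post-injection and TNF-α was measured by ELISA.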
(In an ELISA, binding on a coated surface is turned into a signal by an enzyme label.)

In data set [1] the target is T1, Toll-like receptor 4 (Homo sapiens, UniProt O00206). Nature of the data set: Agonist activity at TLR4 in human PBMC assessed as induction of TNFalpha production after 18 hrs by sandwich ELISA. Type of data set: functional. The method in brief:
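Human monocytes were isolated by 2 h adherence to tissue-culture plates. They were exposed to compound over a 0–10,000 range in 0.2% aq triethanolamine (TEOA) for 18 h. TNF-α in supernatants was measured by sandwich ELISA. Data are three replicate samples from one of three donors. ED50 was fitted with a four-parameter logistic dose–response model.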

The test system of data set [2] is Listeria monocytogenes. Nature of the data set: Inhibition of CRX-527-mediated protection against Listeria monocytogenes infected iv dosed BALB/c mouse administered 2 days prior to bacterial challenge measured after 2 days. Type of data set: organism-based. Conditions: in vivo, 48 h. The method in brief:
(§1)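 BALB/c mice got AGP iv in 100 µL of 0.2% aq TEOA 2 days before iv challenge with 10^5 L. monocytogenes. Two days after challenge, splenic CFUs were counted by serial dilution of homogenates. Log10 relative protection is control-group log10 CFU/spleen minus test-group log10 CFU/spleen.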

The target in data set [3] is T1, Toll-like receptor 4. Nature of the data set: Antagonist activity at TLR4 in human PBMC assessed as inhibition of LPS-stimulated TNFalpha production pre-incubated for 30 mins before LPS challenge measured after 18 hrs by ELISA. In kind it is functional. The procedure, abridged:
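Adherence-isolated human monocytes were preincubated with compound for 30 min, then stimulated with 100 ng/mL E. coli LPS. Supernatant TNF-α was measured by ELISA after 18 h. IC50 was fitted with a four-parameter logistic dose–response model.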

The test system of data set [4] is Influenza A virus. Nature of the data set: Protection against Influenza A/HK/68 virus infected BALB/c mouse assessed as survival at 0.05 mg/kg, intranasal administered 2 days prior to influenza challenge measured after 21 days. Type of data set: functional. The settings on record: inhaled or nasal. The method in brief:
(§2)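 Female/male unspecified BALB/c mice, 8 per group, given compound intranasally in 0.2% aqueous triethanolamine vehicle 2 days before intranasal influenza challenge. Vehicle-only group as control. Read-out is percent survival, recorded over 21 days after viral challenge.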

Data set [5] relates to Listeria monocytogenes. Nature of the data set: Protection against Listeria monocytogenes infected iv dosed BALB/c mouse assessed as reduction in splenic bacteria administered 2 days prior to bacterial challenge measured after 2 days. In kind it is functional, organism-based. The procedure, abridged: as §1
In data set [6] the test system is Influenza A virus. Description: Protection against Influenza A/HK/68 virus infected BALB/c mouse assessed as survival at 0.5 mg/kg, intranasal administered 2 days prior to influenza challenge measured after 21 days. Type of data set: functional. Conditions: inhaled or nasal. The method in brief: as §2
The test system of data set [7] is Influenza A virus. Description: Protection against Influenza A/HK/68 virus infected BALB/c mouse assessed as survival at 0.005 mg/kg, intranasal administered 2 days prior to influenza challenge measured after 21 days. Type of data set: functional. The settings on record: inhaled or nasal. The method in brief: as §2
In data set [8] the test system is Influenza A virus. Nature of the data set: Protection against Influenza A/HK/68 virus infected BALB/c mouse assessed as survival at 5 mg/kg, intranasal administered 2 days prior to influenza challenge measured after 21 days. In kind it is functional. The settings on record: inhaled or nasal. The method in brief: as §2

By IC50 is commonly meant the point on the concentration scale where inhibition reaches its midpoint.

T1 sequence (O00206 whole entry): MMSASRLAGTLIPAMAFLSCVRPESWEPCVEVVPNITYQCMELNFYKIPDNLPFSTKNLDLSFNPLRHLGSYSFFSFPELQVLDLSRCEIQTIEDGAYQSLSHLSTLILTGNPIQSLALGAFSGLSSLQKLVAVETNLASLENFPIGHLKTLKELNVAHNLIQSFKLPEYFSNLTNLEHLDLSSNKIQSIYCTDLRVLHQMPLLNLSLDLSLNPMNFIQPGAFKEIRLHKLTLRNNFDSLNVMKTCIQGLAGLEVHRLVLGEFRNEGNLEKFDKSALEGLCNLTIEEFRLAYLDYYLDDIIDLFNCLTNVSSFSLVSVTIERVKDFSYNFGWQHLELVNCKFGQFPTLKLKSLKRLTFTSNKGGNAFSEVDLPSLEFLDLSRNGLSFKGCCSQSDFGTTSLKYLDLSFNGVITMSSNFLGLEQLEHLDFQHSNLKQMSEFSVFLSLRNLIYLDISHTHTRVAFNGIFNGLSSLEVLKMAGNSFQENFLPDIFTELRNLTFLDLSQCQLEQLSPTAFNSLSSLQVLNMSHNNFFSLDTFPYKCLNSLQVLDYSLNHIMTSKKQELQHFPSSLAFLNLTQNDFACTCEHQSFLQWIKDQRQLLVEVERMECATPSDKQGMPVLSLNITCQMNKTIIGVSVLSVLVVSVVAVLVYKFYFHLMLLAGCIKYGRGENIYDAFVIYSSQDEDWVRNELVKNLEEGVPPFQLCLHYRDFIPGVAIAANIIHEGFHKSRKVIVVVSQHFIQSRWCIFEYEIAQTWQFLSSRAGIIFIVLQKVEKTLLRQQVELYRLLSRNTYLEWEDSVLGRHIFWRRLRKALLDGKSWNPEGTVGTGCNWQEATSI

Turning to `CCCCCCCCCCC[C@H](CC(=O)N[C@H]1[C@H](OC[C@H](NC(=O)C[C@@H](CCCCCCCCCCC)OCCCCCC)C(=O)O)O[C@H](CO)[C@@H](OP(=O)(O)O)[C@@H]1OC(=O)C[C@@H](CCCCCCCCCCC)OCCCCCC)OCCCCCC`, the result with Mus musculus and at Toll-like receptor 4 [1] was inactive. The Activity entry in the data set on Listeria monocytogenes [2] is listed as “Not Active”. In addition, at Toll-like receptor 4 [3], the IC50 was found to be 5.3 nM.
On to `CCCCCCCCCCC[C@H](CC(=O)N[C@H]1[C@H](OC[C@H](NC(=O)C[C@@H](CCCCCCCCCCC)OCCCCCCCCCC)C(=O)O)O[C@H](CO)[C@@H](OP(=O)(O)O)[C@@H]1OC(=O)C[C@@H](CCCCCCCCCCC)OCCCCCCCCCC)OCCCCCCCCCC`, for which the survival at 0.05 mg/kg in the data set with Influenza A virus [4] was determined as 60%. Further, the result in the data set with Listeria monocytogenes [5] was Active. Besides, the ED50 at Toll-like receptor 4 [1] amounted to 0.17 nM. For the same molecule, in the data set with Influenza A virus [6], the survival at 0.5 mg/kg was determined as 80%. In addition, the survival at 0.005 mg/kg in the data set with Influenza A virus [7] worked out at 20%. On Toll-like receptor 4 [3], the outcome was inactive. Besides, in the data set on Influenza A virus [8], the survival at 5 mg/kg is 100%.
Regarding `CCCCCCCCCCC[C@H](CC(=O)N[C@H]1[C@H](OC[C@H](NC(=O)C[C@@H](CCCCCCCCCCC)OC(=O)CCCCC)C(=O)O)O[C@H](CO)[C@@H](OP(=O)(O)O)[C@@H]1OC(=O)C[C@@H](CCCCCCCCCCC)OC(=O)CCCCC)OC(=O)CCCCC`, in the data set on Mus musculus, the result was Active. The outcome at Toll-like receptor 4 [1] was inactive. In the data set on Listeria monocytogenes [2], the Activity entry is given as “Dose-dependent effect”. Also, the IC50 on Toll-like receptor 4 [3] is 2.4 nM.
As to `CCCCCCCCCCC[C@H](CC(=O)N[C@H]1[C@H](OC[C@H](NC(=O)C[C@@H](CCCCCCCCCCC)OC(=O)CCCCCCCCC)C(=O)O)O[C@H](CO)[C@@H](OP(=O)(O)O)[C@@H]1OC(=O)C[C@@H](CCCCCCCCCCC)OC(=O)CCCCCCCCC)OC(=O)CCCCCCCCC`, the survival at 0.05 mg/kg in the data set on Influenza A virus [4] was found to be 70%. The result in the data set with Listeria monocytogenes [5] was Active. Also, on Toll-like receptor 4 [1], the ED50 was found to be 0.39 nM. For the same molecule, the survival at 0.5 mg/kg in the data set on Influenza A virus [6] stood at 70%. For the same molecule, the survival at 0.005 mg/kg with Influenza A virus [7] was determined as 30%. In addition, the outcome on Toll-like receptor 4 [3] was inactive. For the same molecule, in the data set with Influenza A virus [8], the survival at 5 mg/kg stood at 100%.
